Test [1] relates to Hepatitis C virus. Briefly: Selectivity ratio of EC50 for HCV genotype 1b Con1 harboring HCV genotype 1a H77 NS3 R155K mutant infected in human HuH7 cells to EC50 for HCV genotype 1b Con1 harboring HCV genotype 1a H77 wild type NS3 infected in human HuH7 cells. It counts as functional, Hepacivirus hominis, isolate Con1.
Test [2] concerns Hepatitis C virus. The test is described as follows: Antiviral activity against HCV genotype 1b Con1 harboring HCV genotype 1a H77 NS3 D168A mutant infected in human HuH7 cells assessed as inhibition of viral replication after 96 hrs by luciferase reporter gene assay. It counts as functional, organism-based, Hepacivirus hominis. The following applies: isolate Con1, Huh-7, 96 h. Put shortly:
(§1)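 Cell-based replicon antiviral assays against wild-type HCV and the R155K, A156T, D168A and D168V variants. Potency was expressed as EC50.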

Test [3] addresses Hepatitis C virus serine protease, NS3/NS4A (Hepatitis C virus, UniProt A3EZI9+D2K2A8). Briefly: Inhibition of wild type HCV genotype 1a NS3/4A protease expressed in Escherichia coli BL21(DE3) using Ac-DE-Dap(QXL 520)-EE-Abu-psi-[COO]AS-C(5-FAMsp)-NH2 as substrate preincubated for 1 hr followed by substrate addition. Also noted: species or system Hepatitis C virus subtype 1a. In outline: (§2)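 Enzyme inhibition constants (Ki) were determined against GT1a NS3/4A protease in three forms: wild type, R155K and D168A.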

Test [4] relates to Hepatitis C virus. Briefly: Antiviral activity against HCV genotype 1b Con1 harboring HCV genotype 1a H77 NS3 R155K mutant infected in human HuH7 cells assessed as inhibition of viral replication after 96 hrs by luciferase reporter gene assay. It counts as functional, organism-based, Hepacivirus hominis. To be noted: isolate Con1, Huh-7, 96 h. Put shortly:
as §1

Test [5] addresses Hepatitis C virus serine protease, NS3/NS4A (Hepatitis C virus, UniProt A3EZI9+D2K2A8, D168A). The test is described as follows: Inhibition of HCV genotype 1a NS3/4A protease D168A mutant expressed in Escherichia coli BL21(DE3) using Ac-DE-Dap(QXL 520)-EE-Abu-psi-[COO]AS-C(5-FAMsp)-NH2 as substrate preincubated for 1 hr followed by substrate addition. Further details: species or system Hepatitis C virus subtype 1a. Put shortly: as §2

Test [6] relates to Hepatitis C virus. The test is described as follows: Selectivity ratio of EC50 for HCV genotype 1b Con1 harboring HCV genotype 1a H77 NS3 A156T mutant infected in human HuH7 cells to EC50 for HCV genotype 1b Con1 harboring HCV genotype 1a H77 wild type NS3 infected in human HuH7 cells. It counts as functional, Hepacivirus hominis, isolate Con1.
Test [7] deals with Hepatitis C virus. The test is described as follows: Selectivity ratio of EC50 for HCV genotype 1b Con1 harboring HCV genotype 1a H77 NS3 D168V mutant infected in human HuH7 cells to EC50 for HCV genotype 1b Con1 harboring HCV genotype 1a H77 wild type NS3 infected in human HuH7 cells. It counts as functional, Hepacivirus hominis, isolate Con1.
In test [8] the test system is Hepatitis C virus. The test is described as follows: Antiviral activity against HCV genotype 1b Con1 harboring HCV genotype 1a H77 NS3 D168V mutant infected in human HuH7 cells assessed as inhibition of viral replication after 96 hrs by luciferase reporter gene assay. It counts as functional, organism-based, Hepacivirus hominis. The following applies: isolate Con1, Huh-7, 96 h. Put shortly: as §1
(In a reporter assay the amount or activity of a reporter protein is the signal.)

Test [9] concerns Hepatitis C virus. The test is described as follows: Antiviral activity against HCV genotype 1b Con1 harboring HCV genotype 1a H77 NS3 A156T mutant infected in human HuH7 cells assessed as inhibition of viral replication after 96 hrs by luciferase reporter gene assay. It counts as functional, organism-based, Hepacivirus hominis. The following applies: isolate Con1, Huh-7, 96 h. In outline:
as §1

The test system of test [10] is Hepatitis C virus. Briefly: Selectivity ratio of EC50 for HCV genotype 1b Con1 harboring HCV genotype 1a H77 NS3 D168A mutant infected in human HuH7 cells to EC50 for HCV genotype 1b Con1 harboring HCV genotype 1a H77 wild type NS3 infected in human HuH7 cells. It counts as functional, Hepacivirus hominis, isolate Con1.
Test [11] addresses Hepatitis C virus serine protease, NS3/NS4A (Hepatitis C virus, UniProt A3EZI9+D2K2A8, R155K). Briefly: Inhibition of HCV genotype 1a NS3/4A protease R155K mutant expressed in Escherichia coli BL21(DE3) using Ac-DE-Dap(QXL 520)-EE-Abu-psi-[COO]AS-C(5-FAMsp)-NH2 as substrate preincubated for 1 hr followed by substrate addition. Further details: species or system Hepatitis C virus subtype 1a. Put shortly: as §2

Test [12] has as its system Hepatitis C virus. The test is described as follows: Antiviral activity against HCV genotype 1b Con1 harboring HCV genotype 1a H77 wild type NS3 infected in human HuH7 cells assessed as inhibition of viral replication after 96 hrs by luciferase reporter gene assay. It counts as functional, organism-based, Hepacivirus hominis. The following applies: isolate Con1, Huh-7, 96 h. Put shortly: as §1

pEC50, pKi: −log10 of the molar value.

In general, pEC50 refers to −log10 of the EC50, conventionally taken in molar units. One may read the pKi as −log10 of the Ki, conventionally taken in molar units. A lower pKi goes with a large Ki. For the molecule `C=C[C@@H]1C[C@]1(NC(=O)[C@@H]1C[C@@H](Oc2nc3cc(OC)ccc3nc2Cl)CN1C(=O)[C@@H](NC(=O)OC1CCCC1)C(C)(C)C)C(=O)NS(=O)(=O)C1CC1`, the “Ratio EC50” value was 5.4 in test [1], 40 in [6], 7.3 in test [7] and 6.8 in [10]. Besides, the pEC50 in [2] was 7.30; in test [4], 7.40; in test [8], 7.27; in test [9], 6.53; in test [12], 8.13. The negative-log Ki (pKi) in test [3] is 8.42; in test [5], 7.00; in test [11], 8.39.

For `C=C[C@@H]1C[C@]1(NC(=O)[C@@H]1C[C@@H](Oc2nc3cc(OC)ccc3nc2C)CN1C(=O)[C@@H](NC(=O)OC1CCCC1)C(C)(C)C)C(=O)NS(=O)(=O)C1(C)CC1`, the “Ratio EC50” value in test [1] is reported as 6.2; in [6], 19; in [7], 13; in test [10], 10. The pEC50 in test [2] was 7.35; in test [4] it was 7.55; in test [8], 7.23; in [9], 7.06; in test [12], 8.35. Further, the pKi in test [3] is 8.15; in test [5], 6.85; in test [11], 8.00.

On to `C=C[C@@H]1C[C@]1(NC(=O)[C@@H]1C[C@@H](Oc2nc3cc(OC)ccc3nc2C)CN1C(=O)[C@@H](NC(=O)OC1CCCC1)C(C)(C)C)C(=O)NS(=O)(=O)C1CC1`, for which the “Ratio EC50” value in [1] is listed as 4.8; in test [6], 16; in test [7], 15; in test [10] it was 10. The pEC50 in [2] was 7.00; in test [4], 7.32; in [8], 6.82; in test [9], 6.79; in test [12], 8.00. In addition, the negative logarithm of the Ki (pKi) in test [3] was 8.04; in test [5], 6.84; in [11], 8.02.

Source of the values: ChEMBL document CHEMBL4196119, “Quinoxaline-Based Linear HCV NS3/4A Protease Inhibitors Exhibit Potent Activity against Drug Resistant Variants” (ACS Med Chem Lett, 2018).
